GSIS activator – GLuc luminescence reporter in INS-1E cells, primary screen for activators of glucose-dependent secretion of insulin; INS-1E GLuc reporter insulin secretion, 2-3 h; activation, % at 16.6 µM; 370,000 compounds, 0.61% hits; AID 743287;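 active = lowest replicate activation of at least 40%, so every replicate reaches that level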
rRNA inh HTS – selective bacterial rRNA inhibition in E. coli | AID 720706 | 350,000 compounds, 1.6% hits | GFP signal change (wild-type ribosome), % (concentration not given with the values) | E. coli WT GFP vs humanized-ribosome RFP mutants, fluorescence, 24 h; hits give low values; DMSO median 0, no signal -100;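 active = significant combined selectivity score with lowered wild-type GFP, culture density cut under 30%, mutant RFP and density less affected; inactive = any of these conditions unmet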
AF4-AF9 inh – inhibitors of human MLL-AF4/AF9 interaction | AlphaScreen, biotin-AF4 peptide binding to FLAG-AF9 | inhibition, % at 10 µM | 350,000 compounds, 0.47% hits | AID 651704;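 active = every replicate reaching a set inhibition limit, whatever the replicate mean, cut at about 25% in these data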
RAD54 inh – RAD54 (human) branch migration inhibition. inhibition, % at 10.4 µM. 360,000 compounds, 0.14% hits. RAD54 Holliday junction branch migration, FAM/BHQ fluorescence;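 active = mean normalized replicate activity at least 40 and at least half of replicates scoring 40 or more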;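 note: inhibitors cause a drop in the FAM fluorescence signal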
E-selectin induc – induces E-selectin expression in human endothelial cells | P16581 | HUVEC E-selectin immunofluorescence imaging; normalized: neutral wells 0, TNF-alpha wells 100 | activation, % at 7.58 µM | 260,000 compounds, 0.37% hits | AID 686992;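 active = mean E-selectin-positive cell signal at least 10% of the positive control, reached in at least 60% of replicates, without over 20% cell loss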
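Material: HUVEC primary endothelial cells; Amount: 3,000 cells per well; Dosing: single concentration; Medium: EGM-2 growth medium on 0.1% gelatin-coated wells; Read-out basis: percent E-selectin-positive cells; Signal: immunofluorescence imaging; Control set: TNF-alpha, DMSO.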
RAD52 anneal inh – blocks human RAD52 DNA annealing; AID 651710; recombinant RAD52 DNA annealing, FRET fluorescence; P43351; 360,000 compounds, 0.46% hits; inhibition, % at 18.7 µM;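 active = every replicate showing at least 50% inhibition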
Target sequence (P43351 whole entry, looked up): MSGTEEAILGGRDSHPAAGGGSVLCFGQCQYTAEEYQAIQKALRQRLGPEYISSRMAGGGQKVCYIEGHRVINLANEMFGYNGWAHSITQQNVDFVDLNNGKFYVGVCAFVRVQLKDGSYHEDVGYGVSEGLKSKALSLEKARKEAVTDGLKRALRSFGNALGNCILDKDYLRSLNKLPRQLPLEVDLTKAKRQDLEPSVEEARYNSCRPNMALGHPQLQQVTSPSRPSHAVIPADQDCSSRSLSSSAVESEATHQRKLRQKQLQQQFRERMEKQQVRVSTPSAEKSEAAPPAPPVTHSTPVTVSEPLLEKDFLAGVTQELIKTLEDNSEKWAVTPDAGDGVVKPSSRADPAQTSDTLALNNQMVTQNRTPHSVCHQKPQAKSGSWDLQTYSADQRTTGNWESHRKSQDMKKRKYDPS
Hits are given with their value; n = inactive; x = no result given; ! = not active in a repeat. Compounds with a hit are over-represented: about 2.6% of the library has one in this group of screens.

SMILES	GSIS activator	rRNA inh HTS	AF4-AF9 inh	RAD54 inh	E-selectin induc	RAD52 anneal inh
CCOC(=O)c1ccc(S(=O)(=O)N2CCC(C(=O)OCC)CC2)cc1	n	n	n	n	x	n
CCOC(=O)c1ccc(NC(=O)c2nc[nH]c2C(=O)N[C@H](C)CO)cc1	56	n	n	n	n	n
O=C(CCN1CCCCC1)NCC[C@H]1CC[C@H](NC(=O)Nc2ccc(F)cc2)[C@H](CO)O1	n	n	n	n	n	n
C[C@H](CO)N1C[C@H](C)[C@H](CN(C)Cc2ccc3c(c2)OCO3)OCCCC[C@H](C)Oc2ccc(N(C)C)cc2C1=O	n	n	n	n	n	n
CCCN(C)C[C@H]1Oc2cc(-c3ccccc3)ccc2S(=O)(=O)N([C@H](C)CO)C[C@H]1C	n	n	n	n	n	n
CCC(=O)N(C)C[C@H]1Oc2ncc(Br)cc2C(=O)N([C@H](C)CO)C[C@H]1C	n	n	n	n	n	n
COC(=O)[C@@H](NS(=O)(=O)c1cc(Br)ccc1Br)C(C)C	n	-26.5	n	n	n	n
C[C@@H]1CN([C@@H](C)CO)C(=O)c2cc(NC(=O)Nc3ccc(C(F)(F)F)cc3)ccc2O[C@@H]1CN(C)Cc1ccc(C(=O)Nc2ccccc2N)cc1	n	n	n	n	n	n
N#Cc1cc2c(nc1SCc1ccccc1)CCCCC2	x	x	x	n	x	x
Cc1ccc(NC(=O)Nc2ccc3c(c2)C(=O)N(C)[C@H]2CC[C@H](CC(=O)O)O[C@@H]2CO3)cc1	n	n	n	n	n	n
Cc1ccc(S(=O)(=O)N(C)C[C@H]2Oc3ccc(NC(=O)CCCN(C)C)cc3C(=O)N([C@H](C)CO)C[C@H]2C)cc1	n	n	n	n	281.9	n
Cc1ccccc1CN1CCc2c(OCC(=O)N3CCCc4ccccc43)cccc2C1=O	n	x	x	x	x	x
COc1ccccc1OCCCN1CCC(C(O)(c2ccccc2)c2ccccc2)CC1	n	n	n	x	n	n
CCCNC(=O)N1CC2(C1)CN(C(=O)NC(C)C)[C@@H](CO)c1c2c2ccc(OC)cc2n1C	n	n	x	x	x	x
O=C(Nc1ccc(Cl)c(Cl)c1)c1ccncc1	x	x	x	n	x	x
O=C(Nc1ccc2c(c1)[C@H]1C[C@@H](CC(=O)N3CCOCC3)O[C@H](CO)[C@H]1O2)C1CCC1	n	n	x	n	n	x
COCC(=O)Nc1ccc2c(c1)C(=O)N(C)C[C@H](OC)[C@H](C)CN(CC1CCCCC1)[C@H](C)CO2	n	n	n	n	n	n
Cc1ccc(-n2nnnc2-c2ccccc2Br)cc1	n	-28	n	n	x	n
COc1ccc2c3c(n(C)c2c1)[C@H](CO)N(C(=O)Cc1ccccn1)CC31CN(CC2CCCCC2)C1	n	n	26	x	n	n
O=C(O)c1ccc(C(=O)Nc2ccc(F)cc2)cc1	n	n	n	n	n	n
CC(=O)c1ccc(-c2cnc3c(NC=O)cc(-c4ccc(C(=O)NC5CC5)cc4)cn23)cc1	n	n	n	n	n	n
C[C@H]1CN([C@@H](C)CO)C(=O)c2cc(C#CC3CCCCC3)cnc2O[C@@H]1CN(C)S(=O)(=O)c1cccc(F)c1	n	n	32.3	n	n	n
COC(=O)C1=C(C)N(Cc2cccc(C(F)(F)F)c2)C(=NCc2ccc3c(c2)OCO3)NC1c1ccc(Cl)cc1 (stereo unspecified)	146	n	x	x	n	n
CCC1CCCCN1Cc1c(O)ccc2c(=O)c(-c3ccccc3OC)coc12 (stereo unspecified)	n	n	29	n	n	n
CCCCN(C(=S)NC(=O)c1ccccc1)c1c(N)n(Cc2ccccc2)c(=O)[nH]c1=O	n	n	n	n	40.4	n
SMILES	GSIS activator	rRNA inh HTS	AF4-AF9 inh	RAD54 inh	E-selectin induc	RAD52 anneal inh
CCCCOc1ccc(C)cc1CN(CCO)CCO	x	x	x	n	x	x
CCOCCCNC(=S)Nc1ccc2nc(N3CCOCC3)cc(C)c2c1	n	n	n	n	x	n
O=C(NNC(=O)C1CCC1)c1ccc(Br)cc1	n	n	n	n	x	n
CN1CCCCN2[C@H](CO)[C@H](c3ccc(C#Cc4ccccc4F)cc3)[C@H]2C1	n	n	n	n	n	69.1
C[C@@H]1CCCCO[C@@H](CN(C)Cc2ccccc2)[C@H](C)CN([C@H](C)CO)C(=O)c2cc(NS(=O)(=O)c3ccc(Cl)cc3)ccc2O1	n	n	n	n	x	61
C=CCc1cc(OC)ccc1OCCN(C)Cc1ccccc1	n	-29.8	n	x	n	n
CCCC#Cc1ccc2c(c1)O[C@@H](CN(C)S(=O)(=O)c1cccc(OC)c1)[C@@H](C)CN([C@@H](C)CO)S2(=O)=O	n	n	n	n	98	n
Cc1noc(C)c1NC(=O)N(C)C[C@H]1Oc2ccc(NS(=O)(=O)c3cccs3)cc2C(=O)N([C@H](C)CO)C[C@@H]1C	n	n	n	n	255!	n
COc1ccc(C(=O)c2cnc[nH]2)cc1OC	70	n	n	n	n	n
C[C@@H]1CN([C@@H](C)CO)C(=O)Cc2cc(NC(=O)CCCN(C)C)ccc2O[C@H]1CN(C)Cc1ccc(C(F)(F)F)cc1	n	n	n	n	n	n
CN(C)CCCn1c(N)c(S(=O)(=O)c2ccccc2)c2nc3ccccc3nc21	n	-27.7	n	n	n	n
CCS(=O)(=O)N1CCC2(CC1)CN(S(=O)(=O)c1ccccc1)[C@@H](CO)c1c2c2ccc(OC)cc2n1C	n	n	n	x	n	n
CCOc1ccc(C2CC(c3cccc(Cl)c3)n3nc(N)nc3N2)cc1 (stereo unspecified)	n	n	n	n	n	n
CCOc1cc2c(cc1OCC)CN(C(=O)c1cccc(S(=O)(=O)N3CCCC3)c1)CC2	n	-19	n	n	x	n
Cc1cc(C(=O)NCC(c2ccco2)N(C)C)ccc1[N+](=O)[O-] (stereo unspecified)	n	n	46	n	x	n
COc1ccc(Cl)cc1NC(=S)N(Cc1cccnc1)Cc1ccco1	n	-24.1	n	x	n	n
C[C@H]1CN([C@@H](C)CO)C(=O)Cc2cc(NC(=O)CCCN(C)C)ccc2O[C@H]1CN(C)Cc1ccc(-c2ccccc2)cc1	x	x	n	x	x	n
CNC(=O)C[C@H]1CC[C@@H]2[C@@H](COc3ccc(NC(=O)Nc4ccc(Cl)cc4)cc3C(=O)N2C)O1	n	n	n	n	n	n
O=C(C[C@H]1CC[C@H]2[C@@H](COC[C@@H](O)CN2Cc2ccc3c(c2)OCO3)O1)Nc1ccc(-c2ccccc2)cc1	n	n	x	n	n	x
CCn1c(COc2ccc(C)cc2)nnc1SCC(=O)NNC(=O)c1ccc(OC)cc1	n	x	x	n	n	x
COC(=O)C1=C(C)N(Cc2cccc(C(F)(F)F)c2)C(=NCC2CC2)NC1c1cccc(C(F)(F)F)c1 (stereo unspecified)	420	n	n	x	n	n
Cc1nn(-c2ccccc2)nc1C(N)=O	n	n	x	n	n	n

Screening results from PubChem.
